The source of these data is ChEMBL document CHEMBL1130826, “Novel constrained CCK-B dipeptoid antagonists derived from pipecolic acid” (Bioorg Med Chem Lett, 1998).

The target of assay [1] is T1, Cholecystokinin receptor type A (Cavia porcellus, UniProt Q63931).
T1 sequence (Q63931 whole entry): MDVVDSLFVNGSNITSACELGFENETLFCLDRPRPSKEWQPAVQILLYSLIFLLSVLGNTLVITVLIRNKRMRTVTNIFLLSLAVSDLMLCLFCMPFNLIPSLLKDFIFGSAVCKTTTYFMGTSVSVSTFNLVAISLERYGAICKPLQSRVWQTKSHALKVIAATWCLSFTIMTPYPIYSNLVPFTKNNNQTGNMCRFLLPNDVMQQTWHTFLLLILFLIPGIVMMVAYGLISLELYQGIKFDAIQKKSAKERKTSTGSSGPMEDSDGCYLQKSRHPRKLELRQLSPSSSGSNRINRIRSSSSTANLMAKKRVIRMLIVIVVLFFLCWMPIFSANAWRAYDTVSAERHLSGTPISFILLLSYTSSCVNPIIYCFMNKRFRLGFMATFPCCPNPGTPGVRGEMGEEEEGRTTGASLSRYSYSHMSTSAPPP
The experiment in a line: Binding affinity against CCK-A receptor in guinea pig pancreatic membranes. It is filed as cell membranes. Summed up: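 Ki from displacement of [3H]pCCK8 bound to guinea-pig pancreatic membranes (CCK-A receptor).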

The target of assay [2] is T2, Gastrin/cholecystokinin type B receptor (Rattus norvegicus, UniProt P30553).
T2 sequence (P30553 whole entry): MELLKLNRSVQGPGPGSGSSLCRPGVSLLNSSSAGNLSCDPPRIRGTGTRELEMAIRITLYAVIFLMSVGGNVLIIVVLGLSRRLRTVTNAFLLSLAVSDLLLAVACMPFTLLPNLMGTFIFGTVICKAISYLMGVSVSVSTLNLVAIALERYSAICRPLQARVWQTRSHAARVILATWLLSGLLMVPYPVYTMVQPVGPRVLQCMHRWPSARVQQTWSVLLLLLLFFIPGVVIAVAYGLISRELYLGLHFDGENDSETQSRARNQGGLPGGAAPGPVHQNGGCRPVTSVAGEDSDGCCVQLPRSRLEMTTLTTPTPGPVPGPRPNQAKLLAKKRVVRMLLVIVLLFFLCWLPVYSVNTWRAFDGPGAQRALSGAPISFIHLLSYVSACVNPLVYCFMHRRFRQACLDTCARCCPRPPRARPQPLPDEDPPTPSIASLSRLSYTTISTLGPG
The experiment in a line: Capacity to inhibit [3H]-p CCK 8 binding to membrane preparations of CHO cells transfected with the rat CCK-B receptor. It is filed as cell membranes. Summed up: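 Ki from displacement of [3H]pCCK8 bound to membranes of CHO cells stably transfected with the rat CCK-B receptor.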

Assay [3] concerns the target T2, Gastrin/cholecystokinin type B receptor. The assay is described as follows: Inhibitory activity against CCK-B receptor.

As a reminder, the Ki is the equilibrium dissociation constant of an inhibitor or competing ligand from its target. Read a high Ki as lower affinity. With `CC(Cc1c[nH]c2ccccc12)(NC(=O)OC1[C@H]2C[C@@H]3C[C@@H](C[C@H]1C3)C2)C(=O)N1CCC(C(=O)c2ccccc2)CC1` (stereo partly drawn), the inhibition constant (Ki) in assay [1] was 1700 nM; in assay [2] it was 3400 nM.

`C[C@](Cc1c[nH]c2ccccc12)(NC(=O)OC1C2CC3CC(C2)CC1C3)C(=O)N1CC[C@H](Oc2ccc(Cl)cc2Cl)C[C@H]1C(=O)O` (stereo partly drawn) gave a Ki in assay [2] of 791 nM.

Turning to `C[C@](Cc1c[nH]c2ccccc12)(NC(=O)OC1C2CC3CC(C2)CC1C3)C(=O)N1CC[C@H](Oc2ccc(Cl)cc2Cl)C[C@@H]1C(=O)O` (stereo partly drawn), the figures for the inhibition constant Ki in assay [1] and in assay [2] were 3720 nM and 175 nM, respectively.

In assay [2], `COC(=O)[C@H]1C[C@@H](Oc2ccc(Cl)cc2Cl)CCN1C(=O)[C@@](C)(Cc1c[nH]c2ccccc12)NC(=O)OC1C2CC3CC(C2)CC1C3` (stereo partly drawn) came in with a Ki of 1540 nM.

In the case of `C[C@](Cc1c[nH]c2ccccc12)(NC(=O)OC1C2CC3CC(C2)CC1C3)C(=O)N1C[C@H](OCc2ccccc2)C[C@@H]1C(=O)O` (stereo partly drawn), the affinity in assay [2], expressed as Ki, was 24 nM.

For the compound `C[C@](Cc1c[nH]c2ccccc12)(NC(=O)OC1C2CC3CC(C2)CC1C3)C(=O)N(CCc1ccc(Cl)cc1)CC(=O)O` (stereo partly drawn), the inhibition constant (Ki) in assay [1] is 1060 nM. This counts as single-digit micromolar.

As a reminder, the IC50 is the concentration needed to halve the response being measured. `C[C@](Cc1c[nH]c2ccccc12)(NC(=O)OC1C2CC3CC(C2)CC1C3)C(=O)N1C[C@H](Oc2ccc(Cl)cc2Cl)C[C@@H]1C(=O)O` (stereo partly drawn): the Ki in assay [1] came to 751 nM; in assay [2], 15.3 nM. Further, the IC50 in assay [3] was determined as 37.4 nM.

The compound `C[C@](Cc1c[nH]c2ccccc12)(NC(=O)OC1C2CC3CC(C2)CC1C3)C(=O)N1C[C@H](Oc2ccc(F)cc2F)C[C@@H]1C(=O)O` (stereo partly drawn) came in with an inhibition constant (Ki) in assay [2] of 18.6 nM. This compound registered a concentration for half-maximal inhibition (IC50) in assay [3] of 389 nM.

In assay [2], `C[C@](Cc1c[nH]c2ccccc12)(NC(=O)OC1C2CC3CC(C2)CC1C3)C(=O)N1CC[C@@H](Oc2ccc(Cl)cc2Cl)C[C@@H]1C(=O)O` (stereo partly drawn) registered a Ki of 789 nM.

The compound `C[C@@](Cc1c[nH]c2ccccc12)(NC(=O)OC1C2CC3CC(C2)CC1C3)C(=O)N1CC[C@H](Oc2ccc(Cl)cc2Cl)C[C@@H]1C(=O)O` (stereo partly drawn) showed an inhibition constant (Ki) in assay [2] of 812 nM. This Ki and that of the compound before are within 1.5-fold of each other.

Take `C[C@@](Cc1c[nH]c2ccccc12)(NC(=O)OC1C2CC3CC(C2)CC1C3)C(=O)N1CC[C@H](Oc2ccc(Cl)cc2Cl)C[C@H]1C(=O)O` (stereo partly drawn): the Ki in assay [1] is 1060 nM; in assay [2], 1680 nM. The same compound registered an IC50 in assay [3] of 217 nM.

Take `C[C@](Cc1c[nH]c2ccccc12)(NC(=O)OC1C2CC3CC(C2)CC1C3)C(=O)N1CC[C@@H](Oc2ccc(Cl)cc2Cl)C[C@H]1C(=O)O` (stereo partly drawn): in assay [2], the inhibition constant Ki amounted to 543 nM.

With `C[C@](Cc1c[nH]c2ccccc12)(NC(=O)OC1C2CC3CC(C2)CC1C3)C(=O)N1C[C@H](Oc2ccc([N+](=O)[O-])cc2)C[C@@H]1C(=O)O` (stereo partly drawn), the affinity in assay [2], expressed as Ki, was 32.7 nM. This compound had an IC50 in assay [3] of 507 nM.

On to `C[C@@](Cc1c[nH]c2ccccc12)(NC(=O)OC1C2CC3CC(C2)CC1C3)C(=O)N1CC[C@@H](Oc2ccc(Cl)cc2Cl)C[C@H]1C(=O)O` (stereo partly drawn), for which the Ki in assay [2] was determined as 896 nM.

Turning to `CC(Cc1c[nH]c2ccccc12)(NC(=O)OC1C2CC3CC(C2)CC1C3)C(=O)N1CC[C@@H](Oc2ccc(Cl)cc2Cl)C[C@@H]1C(=O)O` (single isomer, unassigned), in assay [2], affinity was put at a Ki of 1040 nM. This Ki and that of the compound before are within 1.5-fold of each other.
